Published values from different studies.
Protocols differ between the studies behind these lines.
Target: Bone morphogenetic protein receptor type-2 (BMPR2, Homo sapiens, UniProt Q13873)
Sequence (Q13873 27-1038, as in one of the studies): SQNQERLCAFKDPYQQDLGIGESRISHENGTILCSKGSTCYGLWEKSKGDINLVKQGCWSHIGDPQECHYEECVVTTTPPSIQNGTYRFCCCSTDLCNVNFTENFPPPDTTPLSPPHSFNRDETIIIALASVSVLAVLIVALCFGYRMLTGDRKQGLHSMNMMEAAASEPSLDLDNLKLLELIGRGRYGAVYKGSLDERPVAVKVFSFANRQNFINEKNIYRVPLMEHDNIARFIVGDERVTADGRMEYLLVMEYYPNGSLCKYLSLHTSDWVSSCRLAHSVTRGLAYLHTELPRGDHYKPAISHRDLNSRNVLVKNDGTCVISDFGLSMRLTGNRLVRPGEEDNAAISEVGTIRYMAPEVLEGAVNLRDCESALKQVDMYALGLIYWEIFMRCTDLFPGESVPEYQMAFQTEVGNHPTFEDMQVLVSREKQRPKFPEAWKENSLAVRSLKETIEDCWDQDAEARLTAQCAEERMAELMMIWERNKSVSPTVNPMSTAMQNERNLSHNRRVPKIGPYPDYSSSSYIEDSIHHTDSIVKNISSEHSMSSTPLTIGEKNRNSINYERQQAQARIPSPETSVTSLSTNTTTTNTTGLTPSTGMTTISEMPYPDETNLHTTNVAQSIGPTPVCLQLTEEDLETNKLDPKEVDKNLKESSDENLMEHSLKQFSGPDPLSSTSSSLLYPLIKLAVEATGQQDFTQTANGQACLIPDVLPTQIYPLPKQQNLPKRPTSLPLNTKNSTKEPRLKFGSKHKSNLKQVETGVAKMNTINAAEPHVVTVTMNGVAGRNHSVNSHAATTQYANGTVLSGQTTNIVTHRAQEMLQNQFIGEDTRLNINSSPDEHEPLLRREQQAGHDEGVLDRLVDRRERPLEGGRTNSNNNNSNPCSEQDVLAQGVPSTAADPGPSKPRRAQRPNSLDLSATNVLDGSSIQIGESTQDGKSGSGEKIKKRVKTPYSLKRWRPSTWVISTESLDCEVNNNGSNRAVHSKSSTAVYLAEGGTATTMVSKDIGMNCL

Compound	assay	setting	quantity	value
O=C(Nc1cnn(-c2csc(C(=O)NC3COC3)c2)c1)Nc1c(F)cccc1Cl	enzyme activity, inhibitor	5 µM	remaining activity	77.2%
COc1cc(Cl)c(C(=O)N[C@@H](CN[C@H]2CC[C@@H](N)CC2)Cc2ccc(C#N)cc2)cc1-c1ccc(CN[C@H](C)c2ccc(C)cc2)o1	enzyme activity, inhibitor	1 µM	remaining activity	99%
CN1CC(Oc2cnc(C#N)cc2-c2ccn3nc(NC(=O)C4CC4)cc3c2)C1	enzyme activity, inhibitor	1 µM	inhibition	1%
CS(=O)(=O)NCC[C@H](NC(=O)c1cncc2c1cnn2-c1ccc(F)cc1)c1ccnc(S(C)(=O)=O)c1	cell-free assay, competition with immobilised ligand	1 µM	remaining binding	100%
CS(=O)(=O)Nc1cccc(-c2csc(NC(=O)CSc3nc4nccnc4c(=O)n3CCc3ccccc3)n2)c1	enzyme activity, inhibitor	10 µM	inhibition	3%
C[C@@]1(Cc2ccc(C#N)cc2)C(=O)N(c2cc(Cl)cc(Cl)c2)c2ncc(C(=O)NC3(c4nc(C5CCC5)no4)CC3)n21	cell-free assay, competition with immobilised ligand	1 µM	remaining binding	100%
Cn1c2c(c3ccccc31)C(C#N)C(C)(C)NC2=O (stereo not drawn)	thermal stability, DSF	10 µM	ΔTm	0.2 °C
Cn1cncc1C1=CN(c2ncnc3[nH]cnc23)CCS1	enzyme activity, inhibitor, radiometric	2 µM	inhibition	74%
Cn1c2c(Cl)c(Cl)ccc2c2cn[nH]c(=O)c21	thermal stability, DSF	10 µM	ΔTm	2.9 °C
Cn1nc(C(F)(F)F)cc1-c1cnc(N2CCc3cc(S(=O)(=O)Nc4c(F)cc(Cl)cc4F)cc(N4CCCC4=O)c32)nc1	cell-free assay, competition with immobilised ligand	1 µM	remaining binding	77%
Cn1c2c(c3ccc(Cl)c(Cl)c31)C(C#N)C1(CCOCC1)NC2=O (stereo not drawn)	thermal stability, DSF	10 µM	ΔTm	0.9 °C
CC(C)(O)[C@H]1CC[C@H](Nc2ccc3ncc(-c4cccc(C(F)(F)F)c4)n3n2)CC1	enzyme activity, inhibitor	1 µM	remaining activity	37.3%
